Experiments:
[1] = biological target: Fibroblast growth factor receptor 1 (Homo sapiens, UniProt P11362); assay: Inhibition of FGFR1 (unknown origin) using FAM-labeled peptide as substrate preincubated for 5 to 10 mins followed by substrate/ATP addition measured after 30 to 60 mins by mobility shift assay
Outline: (§1)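 Caliper mobility-shift assay with FAM-labeled peptide substrate. Buffer: 50 mM HEPES pH 7.5, 0.0015% Brij-35, 10 mM MgCl2, 2 mM DTT, with kinase-specific enzyme levels. […] Incubation was 30-60 min at 28°C, stopped with EDTA buffer. Read-out was % conversion.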

[2] = Volume of distribution at steady state in Sprague-Dawley rat plasma at 1 mg/kg, iv by UPLC-MS/MS analysis; format: ADME, organism-based; conditions: read-out: Vdss
Outline: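 Male Sprague-Dawley rats (180-220 g), fasted overnight with water available, dosed iv (n=2). Blood on heparin collected from 0 to 1440 min. Plasma obtained by centrifugation and stored at -20°C. Proteins precipitated with acetonitrile containing internal standard, then UPLC-MS/MS. Vss taken from the iv data.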

[3] = biological target: CYP2C19 (Homo sapiens, UniProt P33261); assay: Time dependent irreversible inhibition of CYP2C19 in human liver microsomes at 10 uM preincubated with compound followed by NADPH addition by LC-MS/MS analysis; format: ADME
Outline: (§2)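 HLM (0.2 mg/ml) with 10 µM compound were preincubated 0, 5, 10 or 20 min at 37°C with 1 mM NADPH or PBS. Substrate cocktail (halved concentrations) plus NADPH was then added for 10 min. Metabolites were measured by LC-MS/MS. Kobs is the slope of relative activity versus preincubation time.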

[4] = biological target: CYP3A4 (Homo sapiens, UniProt P08684); assay: Time dependent irreversible inhibition of CYP3A4 in human liver microsomes at 10 uM preincubated with compound followed by NADPH addition by LC-MS/MS analysis; format: ADME; conditions: liver microsomes; outline: as §2
[5] = tested on: NCI-H1993; assay: Antitumor activity against human NCI-H1993 cells xenografted in BALB/c athymic nude mouse assessed as tumor growth inhibition at 10 mg/kg, po administered once daily for 3 weeks; format: functional; conditions: 504 h, read-out: TGI
Outline: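 BALB/c nude mice, 5-6 weeks old, kept under SPF conditions, received 7×10^6 NCI-H1993 cells s.c. in the right flank. At 150-250 mm³ they were sorted and randomized, n=7 per group, with vehicle controls. Dosing was oral, once daily for 3 weeks. […] Mean±SEM, Student's t-test.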

[6] = biological target: T1, CYP2C9 (Homo sapiens, UniProt P11712); assay: Reversible inhibition of CYP2C9 in human liver microsomes at 10 uM after 20 mins by in presence of NADPH LC-MS/MS analysis; format: ADME; conditions: liver microsomes
[7] = biological target: Epidermal growth factor receptor (Homo sapiens, UniProt P00533, T790M); assay: Inhibition of EGFR T790M mutant (unknown origin) using FAM-labeled peptide as substrate preincubated for 5 to 10 mins followed by substrate/ATP addition measured after 30 to 60 mins by mobility shift assay; outline: as §1
[8] = biological target: Platelet-derived growth factor receptor beta (Homo sapiens, UniProt P09619); assay: Inhibition of PDGFRbeta (unknown origin) using FAM-labeled peptide as substrate preincubated for 5 to 10 mins followed by substrate/ATP addition measured after 30 to 60 mins by mobility shift assay; outline: as §1
[9] = biological target: Insulin-like growth factor 1 receptor (Homo sapiens, UniProt P08069); assay: Inhibition of IGF1R (unknown origin) using FAM-labeled peptide as substrate preincubated for 5 to 10 mins followed by substrate/ATP addition measured after 30 to 60 mins by mobility shift assay; outline: as §1
[10] = biological target: T1, CYP2C9; assay: Time dependent irreversible inhibition of CYP2C9 in human liver microsomes at 10 uM preincubated with compound followed by NADPH addition by LC-MS/MS analysis; format: ADME; conditions: liver microsomes; outline: as §2
[11] = biological target: T2, CYP1A2 (Homo sapiens, UniProt P05177); assay: Time dependent irreversible inhibition of CYP1A2 in human liver microsomes at 10 uM preincubated with compound followed by NADPH addition by LC-MS/MS analysis; format: ADME; conditions: liver microsomes; outline: as §2
T2 sequence (P05177 whole entry): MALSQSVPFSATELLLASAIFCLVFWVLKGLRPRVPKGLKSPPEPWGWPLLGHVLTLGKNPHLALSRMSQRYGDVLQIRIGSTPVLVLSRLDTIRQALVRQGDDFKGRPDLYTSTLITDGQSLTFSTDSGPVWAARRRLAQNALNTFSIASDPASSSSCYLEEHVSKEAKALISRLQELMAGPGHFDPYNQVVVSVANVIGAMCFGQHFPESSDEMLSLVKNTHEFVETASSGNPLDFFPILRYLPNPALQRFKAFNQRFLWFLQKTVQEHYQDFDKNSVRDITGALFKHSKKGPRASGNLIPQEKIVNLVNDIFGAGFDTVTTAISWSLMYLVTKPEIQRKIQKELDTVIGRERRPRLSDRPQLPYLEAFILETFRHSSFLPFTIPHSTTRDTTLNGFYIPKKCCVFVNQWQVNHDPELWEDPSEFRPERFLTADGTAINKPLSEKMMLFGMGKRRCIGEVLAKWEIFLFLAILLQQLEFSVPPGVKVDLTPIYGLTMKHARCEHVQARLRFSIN

[12] = tested on: Mus musculus; assay: Toxicity in BALB/c athymic nude mouse xenografted with human SNU5 cells assessed as apparent toxicity parameters at 0.3 to 3 mg/kg, po administered once daily for 2 weeks; format: organism-based; conditions: in vivo, 336 h
Outline: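 Female/male BALB/c nude mice (5-6 weeks, SPF). NCI-H1993 cells (7×10^6 in 140 µL) or SNU-5 cells (6×10^6 in 200 µL) injected s.c. into the right flank. Dosing started at mean tumour volume 150-250 mm³ (NCI-H1993) or 100-200 mm³ (SNU-5). Randomized, n = 7 (NCI-H1993) or 6 (SNU-5) per group. Oral dosing once daily; vehicle controls. Body weight and signs of toxicity monitored during treatment.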

[13] = Clearance in Sprague-Dawley rat plasma at 1 mg/kg, iv by UPLC-MS/MS analysis; format: ADME, organism-based
Outline: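 Male Sprague-Dawley rats (180-220 g) were fasted overnight with free access to water. Dosing was intravenous (n=2) or oral at 6 mg/kg (n=3). Heparinized blood was drawn from 0 to 1440 min. Plasma was frozen at -20°C, then precipitated with acetonitrile containing internal standard, centrifuged and analysed by UPLC-MS/MS.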

T1 sequence (P11712 whole entry): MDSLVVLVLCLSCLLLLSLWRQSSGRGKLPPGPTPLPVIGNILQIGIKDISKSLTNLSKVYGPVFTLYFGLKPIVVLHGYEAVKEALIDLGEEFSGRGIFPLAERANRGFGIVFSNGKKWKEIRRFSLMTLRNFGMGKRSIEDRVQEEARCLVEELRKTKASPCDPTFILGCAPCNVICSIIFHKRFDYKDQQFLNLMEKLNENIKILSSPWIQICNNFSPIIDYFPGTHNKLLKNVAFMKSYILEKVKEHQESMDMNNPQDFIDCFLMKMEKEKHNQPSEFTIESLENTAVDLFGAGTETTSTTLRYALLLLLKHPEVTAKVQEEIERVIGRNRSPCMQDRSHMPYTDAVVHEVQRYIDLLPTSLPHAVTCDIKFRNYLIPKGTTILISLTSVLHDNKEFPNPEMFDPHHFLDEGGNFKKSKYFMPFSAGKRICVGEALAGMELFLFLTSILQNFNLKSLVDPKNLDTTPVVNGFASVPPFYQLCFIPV
Epidermal growth factor receptor, sequence (P00533 25-1210 T790M limits assumed): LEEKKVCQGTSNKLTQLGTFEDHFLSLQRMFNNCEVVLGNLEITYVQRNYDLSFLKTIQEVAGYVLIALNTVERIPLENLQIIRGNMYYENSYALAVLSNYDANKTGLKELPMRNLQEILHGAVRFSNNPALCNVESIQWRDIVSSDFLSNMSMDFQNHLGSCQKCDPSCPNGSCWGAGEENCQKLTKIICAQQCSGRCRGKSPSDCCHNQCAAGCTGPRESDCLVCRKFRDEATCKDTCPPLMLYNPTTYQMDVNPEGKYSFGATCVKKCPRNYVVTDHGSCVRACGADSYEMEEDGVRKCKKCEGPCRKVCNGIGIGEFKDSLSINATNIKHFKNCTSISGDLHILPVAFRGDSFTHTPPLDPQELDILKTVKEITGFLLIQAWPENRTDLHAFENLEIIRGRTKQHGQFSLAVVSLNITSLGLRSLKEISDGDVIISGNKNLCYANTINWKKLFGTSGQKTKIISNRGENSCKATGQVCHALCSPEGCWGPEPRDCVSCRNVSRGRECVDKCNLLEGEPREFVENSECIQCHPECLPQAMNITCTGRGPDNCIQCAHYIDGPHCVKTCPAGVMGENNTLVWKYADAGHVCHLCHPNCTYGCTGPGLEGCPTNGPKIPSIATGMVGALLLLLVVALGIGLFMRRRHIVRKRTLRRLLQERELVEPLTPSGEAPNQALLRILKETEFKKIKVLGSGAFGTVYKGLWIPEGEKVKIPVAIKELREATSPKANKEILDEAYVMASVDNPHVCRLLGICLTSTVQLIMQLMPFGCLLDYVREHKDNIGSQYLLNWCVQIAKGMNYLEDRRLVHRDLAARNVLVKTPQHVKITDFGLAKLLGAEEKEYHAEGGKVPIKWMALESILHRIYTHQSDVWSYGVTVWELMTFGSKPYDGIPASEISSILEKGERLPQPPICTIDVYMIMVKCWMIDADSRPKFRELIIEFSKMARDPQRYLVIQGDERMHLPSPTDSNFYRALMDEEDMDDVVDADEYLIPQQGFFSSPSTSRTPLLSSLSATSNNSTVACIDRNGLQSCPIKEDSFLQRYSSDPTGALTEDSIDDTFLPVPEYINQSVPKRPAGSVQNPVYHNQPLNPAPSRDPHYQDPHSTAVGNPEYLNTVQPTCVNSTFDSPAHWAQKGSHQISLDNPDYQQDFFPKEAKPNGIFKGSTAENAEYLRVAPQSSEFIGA
Insulin-like growth factor 1 receptor, sequence (P08069 31-736 limits assumed): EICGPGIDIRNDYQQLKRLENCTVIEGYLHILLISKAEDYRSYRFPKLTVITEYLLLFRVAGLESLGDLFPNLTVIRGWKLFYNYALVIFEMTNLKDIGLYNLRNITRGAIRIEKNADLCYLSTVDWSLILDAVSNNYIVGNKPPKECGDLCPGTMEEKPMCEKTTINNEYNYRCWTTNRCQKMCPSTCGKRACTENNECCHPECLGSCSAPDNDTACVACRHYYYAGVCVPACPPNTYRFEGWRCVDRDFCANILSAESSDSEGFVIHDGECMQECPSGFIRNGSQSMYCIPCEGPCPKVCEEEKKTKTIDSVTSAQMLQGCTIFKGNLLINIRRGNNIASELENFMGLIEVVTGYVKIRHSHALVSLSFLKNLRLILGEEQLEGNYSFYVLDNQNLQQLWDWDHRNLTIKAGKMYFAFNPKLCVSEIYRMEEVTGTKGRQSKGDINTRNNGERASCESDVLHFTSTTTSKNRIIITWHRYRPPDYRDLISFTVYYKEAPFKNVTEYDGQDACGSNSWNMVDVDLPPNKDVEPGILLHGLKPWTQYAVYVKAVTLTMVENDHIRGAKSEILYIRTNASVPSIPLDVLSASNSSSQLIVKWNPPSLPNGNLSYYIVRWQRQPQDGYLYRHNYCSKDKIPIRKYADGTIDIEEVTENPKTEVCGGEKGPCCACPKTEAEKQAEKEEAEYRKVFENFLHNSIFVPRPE
Insulin-like growth factor 1 receptor, sequence (P08069 741-1367 limits assumed): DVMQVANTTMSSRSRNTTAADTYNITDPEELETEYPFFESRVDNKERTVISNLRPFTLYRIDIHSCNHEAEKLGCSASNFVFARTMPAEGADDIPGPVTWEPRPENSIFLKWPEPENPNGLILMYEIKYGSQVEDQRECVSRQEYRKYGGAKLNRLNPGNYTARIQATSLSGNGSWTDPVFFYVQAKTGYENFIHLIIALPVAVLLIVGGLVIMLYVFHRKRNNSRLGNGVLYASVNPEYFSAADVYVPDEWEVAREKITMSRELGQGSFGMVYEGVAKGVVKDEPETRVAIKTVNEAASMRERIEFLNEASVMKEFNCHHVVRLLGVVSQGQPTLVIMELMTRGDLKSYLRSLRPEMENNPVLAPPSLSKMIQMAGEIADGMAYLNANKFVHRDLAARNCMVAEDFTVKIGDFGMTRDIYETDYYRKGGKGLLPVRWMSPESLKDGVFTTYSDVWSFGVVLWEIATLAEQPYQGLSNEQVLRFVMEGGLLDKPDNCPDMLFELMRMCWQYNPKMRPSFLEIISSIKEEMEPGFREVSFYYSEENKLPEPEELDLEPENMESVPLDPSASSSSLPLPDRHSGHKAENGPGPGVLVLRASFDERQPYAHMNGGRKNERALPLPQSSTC
Fibroblast growth factor receptor 1, sequence (P11362 whole entry): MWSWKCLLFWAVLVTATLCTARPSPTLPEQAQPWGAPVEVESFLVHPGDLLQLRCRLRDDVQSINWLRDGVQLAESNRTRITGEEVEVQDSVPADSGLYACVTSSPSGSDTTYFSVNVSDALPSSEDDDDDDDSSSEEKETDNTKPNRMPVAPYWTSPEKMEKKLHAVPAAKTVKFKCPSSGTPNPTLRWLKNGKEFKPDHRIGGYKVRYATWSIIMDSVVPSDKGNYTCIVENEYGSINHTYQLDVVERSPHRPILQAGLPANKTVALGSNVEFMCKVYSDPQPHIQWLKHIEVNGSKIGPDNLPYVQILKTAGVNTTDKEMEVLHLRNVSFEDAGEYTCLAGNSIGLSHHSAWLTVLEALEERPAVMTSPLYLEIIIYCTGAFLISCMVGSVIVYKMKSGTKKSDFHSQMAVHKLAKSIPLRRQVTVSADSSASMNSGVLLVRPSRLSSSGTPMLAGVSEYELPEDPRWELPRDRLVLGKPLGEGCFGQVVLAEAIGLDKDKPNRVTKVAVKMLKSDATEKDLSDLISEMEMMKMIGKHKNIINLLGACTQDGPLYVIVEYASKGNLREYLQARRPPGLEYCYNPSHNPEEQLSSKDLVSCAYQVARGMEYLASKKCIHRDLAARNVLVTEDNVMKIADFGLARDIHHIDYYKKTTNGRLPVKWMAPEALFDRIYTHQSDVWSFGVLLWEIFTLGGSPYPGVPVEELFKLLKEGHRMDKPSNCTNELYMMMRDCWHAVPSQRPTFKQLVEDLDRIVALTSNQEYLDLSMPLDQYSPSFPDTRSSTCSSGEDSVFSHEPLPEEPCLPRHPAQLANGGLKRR
CYP3A4, sequence (P08684 whole entry): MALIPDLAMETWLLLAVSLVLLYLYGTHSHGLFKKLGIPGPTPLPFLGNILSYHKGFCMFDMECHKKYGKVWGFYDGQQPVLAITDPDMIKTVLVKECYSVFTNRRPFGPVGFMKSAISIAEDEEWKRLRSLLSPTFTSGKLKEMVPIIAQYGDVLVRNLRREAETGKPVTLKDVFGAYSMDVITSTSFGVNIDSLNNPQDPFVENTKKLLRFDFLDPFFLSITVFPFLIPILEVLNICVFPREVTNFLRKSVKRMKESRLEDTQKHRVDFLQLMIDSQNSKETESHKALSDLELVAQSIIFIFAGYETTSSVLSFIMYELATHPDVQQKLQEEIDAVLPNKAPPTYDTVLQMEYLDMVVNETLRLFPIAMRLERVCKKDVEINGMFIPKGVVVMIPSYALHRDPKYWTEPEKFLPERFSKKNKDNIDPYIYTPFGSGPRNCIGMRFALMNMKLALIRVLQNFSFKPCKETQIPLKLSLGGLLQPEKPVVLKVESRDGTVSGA
CYP2C19, sequence (P33261 whole entry): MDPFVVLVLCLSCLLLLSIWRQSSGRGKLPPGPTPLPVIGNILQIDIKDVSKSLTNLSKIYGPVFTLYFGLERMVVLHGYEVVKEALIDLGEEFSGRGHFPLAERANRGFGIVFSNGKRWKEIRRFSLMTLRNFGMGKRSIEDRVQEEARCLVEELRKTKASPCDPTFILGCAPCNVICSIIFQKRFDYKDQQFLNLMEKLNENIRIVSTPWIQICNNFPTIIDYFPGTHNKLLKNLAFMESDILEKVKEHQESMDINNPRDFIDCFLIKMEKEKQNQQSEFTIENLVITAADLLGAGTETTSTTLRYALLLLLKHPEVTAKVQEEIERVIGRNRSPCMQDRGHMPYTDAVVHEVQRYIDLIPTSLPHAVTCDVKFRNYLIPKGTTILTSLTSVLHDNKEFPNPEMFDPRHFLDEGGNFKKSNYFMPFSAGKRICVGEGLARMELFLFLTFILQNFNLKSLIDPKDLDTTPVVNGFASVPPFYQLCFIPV

CC(c1cc2cc(-c3cnn(C)c3)cnc2cc1F)n1nnc2ncc(-c3cnn(CCO)c3)nc21 (stereo in doubt; 14)
IC50 [1]: > 30 µM | Vd [2]: 2.1 L/kg | inhibition at 10 µM [3]: < 50% | inhibition at 10 µM [4]: < 50% | inhibition in vivo at 10 mg/kg [5]: 90.8% | inhibition at 20 min, 10 µM [6]: < 50% | IC50 [7]: > 30 µM | IC50 [8]: > 30 µM | IC50 [9]: > 30 µM | inhibition at 10 µM [10]: < 50% | inhibition at 10 µM [11]: < 50% | Activity [12]: Non-Toxic | clearance [13]: 9.67 mL/min/kg

Reference: ChEMBL document CHEMBL4020721 (Eur J Med Chem, 2017)
